Activity calls are given as the source filed them. No cut-off for these calls is given here.

This is an account of results in ChEMBL document CHEMBL3091381, “In vitro cytotoxicity on human ovarian cancer cells by T-type calcium channel blockers” (Bioorg Med Chem Lett, 2013).

Data set [1] can be described thus: Cytotoxicity against human paclitaxel-resistant A2780T cells after 48 hrs by MTT assay. It is filed as functional, cell-based. To be noted: A2780/Taxol. The method in brief:
(§1)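 MTT viability assay. Cells were seeded and grown 24 h, then exposed 48 h to a range of concentrations of test agent in DMSO (0.1% final), with vehicle-matched DMSO controls. Medium was replaced by 0.5 mg/mL MTT in RPMI with 10% FBS for 2 h at 37 °C. Dye was solubilized and absorbance read. IC50 from dose–response curves, three independent experiments.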
In general terms: Tetrazolium dyes change colour on reduction, which living cells bring about.

In data set [2] the test system is A2780. Description: Cytotoxicity against human A2780 cells after 48 hrs by MTT assay. Particulars: A2780, 48 h. The data set is classed as functional, cell-based. In a few lines:
as §1

Data set [3] concerns SK-OV-3. Description: Cytotoxicity against human SKOV3 cells after 48 hrs by MTT assay. It is filed as functional, cell-based. Particulars: SK-OV-3, 48 h. In a few lines:
as §1

Data set [4] has as its target T1, Voltage-dependent T-type calcium channel subunit alpha-1G (Homo sapiens, UniProt O43497). Description: Inhibition of t-type Cav3.1 channel (unknown origin) expressed in HEK293 cells assessed as inhibition of 50 ms depolarizing voltage step-induced current at 1 uM by whole cell patch-clamp method relative to control. The data set is classed as cell-based. For orientation: The patch-clamp technique gives a direct electrical read-out from membranes.

Data set [5] can be described thus: Cell cycle arrest in human paclitaxel-resistant A2780T cells assessed as accumulation at sub-G1 phase after 24 hrs by FACS analysis. It is filed as functional, cell-based. To be noted: A2780/Taxol, in the assay text read “G1 phase” for “sub-G1 phase”. In a few lines: (§2)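 A2780 or paclitaxel-resistant A2780-T cells treated 24 h with compound at 0, 2, 4, 6 or 8 µM, depending on the series. Fixed cells were washed in PBS and stained 30 min in the dark with PI plus 100 µg/mL DNase-free RNase A. Phase distribution was read by flow cytometry. Means ± SD of three independent experiments; ANOVA with Dunnett's post-hoc test versus untreated control.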

Data set [6] concerns A2780. In words: Cell cycle arrest in human A2780 cells assessed as accumulation at G2/M phase at 6 uM after 24 hrs by FACS analysis. The data set is classed as functional. In a few lines: as §2
(In general: In flow cytometry, cells or beads pass a laser one at a time.)

In data set [7] the test system is HEK293. Description: Cytotoxicity against human HEK293 cells after 48 hrs by MTT assay. It is filed as cell-based. To be noted: HEK293, 48 h. The method in brief: as §1
Data set [8] addresses T1, Voltage-dependent T-type calcium channel subunit alpha-1G. Description: Inhibition of t-type Cav3.1 channel (unknown origin) expressed in HEK293 cells assessed as inhibition of 50 ms depolarizing voltage step-induced current by whole cell patch-clamp method. The data set is classed as cell-based.
For data set [9], the system named is A2780. Description: Cell cycle arrest in human A2780 cells assessed as accumulation at sub-G1 phase at 6 uM after 24 hrs by FACS analysis. It is filed as functional. The method in brief:
as §2

Data set [10] relates to A2780. In words: Induction of apoptosis in human A2780 cells assessed as cell shrinkage, membrane blebbing, chromatin condensation and apoptotic body formation at 6 uM after 24 hrs by DAPI staining. It is filed as functional, cell-based. In a few lines:
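A2780 cells exposed 24 h to 6 µM compound, then fixed, washed three times in PBS and stained 5 min with 0.1 µg/mL DAPI. Cells were washed, mounted in PBS with 10% glycerol and examined by fluorescence microscopy for shrinkage, blebbing, chromatin condensation and apoptotic bodies.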

For data set [11], the system named is A2780. Description: Cell cycle arrest in human A2780 cells assessed as accumulation at G0/G1 phase at 6 uM after 24 hrs by FACS analysis. The data set is classed as functional. The method in brief:
as §2

In data set [12] the test system is Mus musculus. Description: Toxicity in BALB/c mouse assessed as mortality at 40 mg/kg, po for 2 weeks. The data set is classed as organism-based. More on the design: dose 40 mg/kg, route oral. To be noted: in vivo, 336 h.
Data set [13] has as its system A2780. In words: Cell cycle arrest in human A2780 cells assessed as accumulation at sub-G1 phase after 24 hrs by FACS analysis. The data set is classed as functional, cell-based. To be noted: in the assay text read “G1 phase” for “sub-G1 phase”. In a few lines: as §2
Data set [14] relates to A2780. Description: Cell cycle arrest in human A2780 cells assessed as accumulation at S phase at 6 uM after 24 hrs by FACS analysis. The data set is classed as functional. In a few lines: as §2
Data set [15] is described as follows: Ratio of IC50 for mibefradil to compound IC50 for human paclitaxel-resistant A2780T cells. The data set is classed as functional.
For data set [16], the system named is A2780. Description: Cell cycle arrest in human A2780 cells assessed as accumulation at sub-G1 phase at 2 to 4 uM after 24 hrs by FACS analysis. It is filed as functional. In a few lines: as §2
The subject of data set [17] is A2780. In words: Cell cycle arrest in human A2780 cells assessed as accumulation at sub-G1 phase at 8 uM after 24 hrs by FACS analysis (reference value: 3.1%). The data set is classed as functional. In a few lines: as §2
Data set [18] can be described thus: Cell cycle arrest in human paclitaxel-resistant A2780T cells assessed as accumulation at sub-G1 phase at 8 uM after 24 hrs by FACS analysis. To be noted: A2780/Taxol. It is filed as functional, cell-based. The method in brief:
as §2

Data set [19] in a line: Cell cycle arrest in human paclitaxel-resistant A2780T cells assessed as accumulation at sub-G1 phase at 2 to 4 uM after 24 hrs by FACS analysis. The data set is classed as functional, cell-based. Particulars: A2780/Taxol. In a few lines:
as §2

T1 sequence (O43497 whole entry): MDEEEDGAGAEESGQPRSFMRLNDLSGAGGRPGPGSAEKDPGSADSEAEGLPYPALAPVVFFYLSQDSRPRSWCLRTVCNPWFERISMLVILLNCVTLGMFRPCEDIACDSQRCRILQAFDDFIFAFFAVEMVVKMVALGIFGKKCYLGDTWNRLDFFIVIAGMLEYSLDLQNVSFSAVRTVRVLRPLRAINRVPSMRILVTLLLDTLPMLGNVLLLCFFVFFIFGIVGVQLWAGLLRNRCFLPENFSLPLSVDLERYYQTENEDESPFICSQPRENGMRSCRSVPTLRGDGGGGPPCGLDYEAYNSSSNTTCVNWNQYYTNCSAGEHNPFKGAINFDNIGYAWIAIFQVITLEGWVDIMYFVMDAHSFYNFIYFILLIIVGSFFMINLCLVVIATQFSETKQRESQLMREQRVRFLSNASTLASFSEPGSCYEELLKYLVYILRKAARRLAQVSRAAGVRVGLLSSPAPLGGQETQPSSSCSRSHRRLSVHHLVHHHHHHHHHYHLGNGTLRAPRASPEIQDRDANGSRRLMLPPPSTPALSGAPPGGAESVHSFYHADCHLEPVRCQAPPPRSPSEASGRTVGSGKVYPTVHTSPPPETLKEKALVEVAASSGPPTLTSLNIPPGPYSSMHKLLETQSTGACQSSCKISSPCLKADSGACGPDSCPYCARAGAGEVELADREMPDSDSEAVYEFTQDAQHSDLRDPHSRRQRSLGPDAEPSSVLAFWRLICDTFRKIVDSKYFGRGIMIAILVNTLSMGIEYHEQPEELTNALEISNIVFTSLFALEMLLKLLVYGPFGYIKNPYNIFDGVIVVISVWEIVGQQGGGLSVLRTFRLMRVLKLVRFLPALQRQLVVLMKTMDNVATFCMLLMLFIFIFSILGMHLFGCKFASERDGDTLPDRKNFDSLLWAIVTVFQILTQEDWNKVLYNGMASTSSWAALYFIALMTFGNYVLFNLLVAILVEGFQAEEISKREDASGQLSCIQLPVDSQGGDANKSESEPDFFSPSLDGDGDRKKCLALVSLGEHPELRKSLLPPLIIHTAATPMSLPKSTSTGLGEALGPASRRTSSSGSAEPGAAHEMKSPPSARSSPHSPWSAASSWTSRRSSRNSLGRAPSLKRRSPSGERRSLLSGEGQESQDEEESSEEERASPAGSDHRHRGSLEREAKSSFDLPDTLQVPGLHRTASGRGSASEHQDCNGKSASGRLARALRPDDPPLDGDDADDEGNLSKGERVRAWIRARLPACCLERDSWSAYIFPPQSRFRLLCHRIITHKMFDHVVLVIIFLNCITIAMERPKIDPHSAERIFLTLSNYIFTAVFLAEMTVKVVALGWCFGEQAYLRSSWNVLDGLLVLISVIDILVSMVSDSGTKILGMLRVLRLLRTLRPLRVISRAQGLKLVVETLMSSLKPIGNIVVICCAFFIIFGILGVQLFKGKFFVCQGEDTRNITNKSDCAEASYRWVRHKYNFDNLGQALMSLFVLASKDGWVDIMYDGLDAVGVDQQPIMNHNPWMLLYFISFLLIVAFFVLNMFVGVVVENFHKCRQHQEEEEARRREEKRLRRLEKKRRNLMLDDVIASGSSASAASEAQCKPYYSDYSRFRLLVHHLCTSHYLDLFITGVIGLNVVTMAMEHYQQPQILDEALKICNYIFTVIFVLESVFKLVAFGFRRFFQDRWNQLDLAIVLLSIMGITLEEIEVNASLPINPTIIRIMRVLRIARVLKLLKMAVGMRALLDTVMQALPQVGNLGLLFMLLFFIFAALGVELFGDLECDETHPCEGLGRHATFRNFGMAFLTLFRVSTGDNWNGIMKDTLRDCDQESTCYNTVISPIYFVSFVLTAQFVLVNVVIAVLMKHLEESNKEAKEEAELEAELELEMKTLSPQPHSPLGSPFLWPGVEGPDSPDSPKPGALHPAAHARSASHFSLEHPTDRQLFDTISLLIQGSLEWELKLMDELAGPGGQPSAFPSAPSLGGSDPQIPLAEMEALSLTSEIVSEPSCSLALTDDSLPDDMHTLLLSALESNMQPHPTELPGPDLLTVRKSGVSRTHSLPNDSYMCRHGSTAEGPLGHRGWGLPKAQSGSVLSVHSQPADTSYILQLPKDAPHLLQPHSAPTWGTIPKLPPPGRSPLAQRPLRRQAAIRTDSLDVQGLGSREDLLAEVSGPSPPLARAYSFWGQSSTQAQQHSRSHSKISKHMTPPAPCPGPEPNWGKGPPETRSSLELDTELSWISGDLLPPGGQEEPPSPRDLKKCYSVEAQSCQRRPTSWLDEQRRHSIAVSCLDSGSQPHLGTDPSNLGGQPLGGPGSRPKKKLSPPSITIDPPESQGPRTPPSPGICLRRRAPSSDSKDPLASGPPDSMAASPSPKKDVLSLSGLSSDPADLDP

In general, IC50 refers to the concentration that gives 50% inhibition. For orientation: inhibition means the drop in the measured response relative to a control, in per cent. Regarding `COCC(=O)O[C@]1(CCN(C)CCCc2nc3ccccc3[nH]2)CCc2cc(F)ccc2[C@@H]1C(C)C` [MIBEFRADIL], the IC50 is 35300 nM in data set [1], 24200 nM in [2] and 20500 nM in data set [3]. For the same compound, the inhibition in [4] is 55.1%.

`CN(C)CCN1CCN(C2=Nc3ccccc3C(CC(=O)NCc3ccc(F)cc3)N2c2ccc(-c3ccccc3)cc2)CC1` (stereo not given): the Activity entry is “Dose-dependent effect” in [5]; 8.1% in data set [6]; 18.1% in [9]; 66.7% in data set [11]; “Non-toxic” in data set [12]; “Dose-dependent effect” in [13]. Further, in data set [14], the Activity was found to be 7.1%. In addition, the IC50 in data set [1] amounted to 4000 nM; in data set [2], 1600 nM; in [7], 10000 nM; in [8], 320 nM; in data set [3], 3090 nM. Also, in [10], the result was Active. Further, the inhibition in data set [4] worked out at 81%.

In the case of `COc1ccc(CNC(=O)CC2c3ccccc3N=C(N3CCN(CCN(C)C)CC3)N2c2ccc(-c3ccccc3)cc2)cc1` (stereo not given), the Activity entry is “Dose-dependent effect” in data set [5]; 7.3% in data set [6]; 21.6% in [9]; 63.8% in data set [11]; “Non-toxic” in [12]; “Dose-dependent effect” in [13]. Moreover, the Activity in data set [14] worked out at 7.3%. The IC50 came to 3820 nM in [1]; 1440 nM in data set [2]; 9280 nM in data set [7]; 310 nM in [8]; 2470 nM in data set [3]. Moreover, in data set [10], the outcome was Active. Moreover, in data set [4], the inhibition is 75.9%.

As to `CN(C)CCN1CCN(C2=Nc3ccccc3C(CC(=O)NCc3ccccc3)N2c2ccc(-c3ccccc3)cc2)CC1` (stereo not given), the IC50 in data set [1] came to 2390 nM; in [2], 1390 nM; in data set [3], 1970 nM. Also, the inhibition in [4] turned out to be 46.8%.

Regarding `CN(C)CCCCN(C)C1=Nc2ccccc2C(CC(=O)NCc2ccccc2)N1c1ccc(-c2ccccc2)cc1` (stereo not given), the IC50 in data set [1] turned out to be 3970 nM; in data set [2] it was 1650 nM; in data set [8] it was 310 nM; in data set [3] it was 9780 nM. Besides, the inhibition in data set [4] was 81.7%.

For the compound `CN(C)CCN1CCN(C2=Nc3ccccc3C(CC(=O)NCc3ccncc3)N2c2ccc(-c3ccccc3)cc2)CC1` (stereo not given), the IC50 is over 5000 nM in data set [1], over 5000 nM in data set [2] and 11700 nM in data set [3]. For the same compound, the inhibition in [4] came to 29.1%.

On to `CN(C)CCN1CCN(C2=Nc3ccccc3C(CC(=O)NCc3ccccc3)N2c2ccc(-c3ccccn3)cc2)CC1` (stereo not given), for which the IC50 in data set [1] and in data set [2] was over 5000 nM each time. Also, the inhibition in [4] was determined as 32.3%.

Turning to `CN(C)CCN1CCN(C2=Nc3ccccc3C(CC(=O)NCc3ccccn3)N2c2ccc(-c3ccccc3)cc2)CC1` (stereo not given), the IC50 in data set [1] was over 5000 nM; in [2] it was 4860 nM; in [3], 5080 nM. In addition, the inhibition in data set [4] came to 43.9%.

As for `Cc1ccc(CNC(=O)CC2c3ccccc3N=C(N3CCN(CCN(C)C)CC3)N2c2ccc(-c3ccccc3)cc2)cc1` (stereo not given), the concentration for half-maximal inhibition (IC50) stood at 3520 nM in [1], 1600 nM in [2], 460 nM in [8] and 2330 nM in data set [3]. For the same compound, the inhibition in data set [4] came to 57.8%.

With `CN(C)CCCCCCN(C)C1=Nc2ccccc2C(CC(=O)NCc2ccccc2)N1c1ccc(-c2ccccc2)cc1` (stereo not given), the “Ratio IC50” value in [15] amounted to 20. Moreover, the IC50 worked out at 1740 nM in [1], 1190 nM in data set [2], 550 nM in data set [8] and 5780 nM in data set [3]. Also, the inhibition in [4] was determined as 66.7%.

Turning to `CN(C)CCCCCN(C)C1=Nc2ccccc2C(CC(=O)NCc2ccccc2)N1c1ccc(-c2ccccc2)cc1` (stereo not given), in [15], the “Ratio IC50” value is 20. In addition, the Activity in data set [6] worked out at 5.3%; in [16], 61.4%; in data set [9] it was 63.3%; in data set [17], 71.4%; in data set [18] it was 95.4%; in [11] it was 25.6%. The Activity in [14] was 5.8%; in [19], 14.7%. In addition, the IC50 came to 1600 nM in [1], 1060 nM in data set [2], 260 nM in data set [8] and 2470 nM in [3]. The inhibition in [4] amounted to 76.6%.

For the compound `COc1ccc(CNC(=O)CC2c3ccccc3N=C(N(C)CCCCCN(C)C)N2c2ccc(-c3ccccc3)cc2)cc1` (stereo not given), the IC50 in [1] was found to be 2520 nM; in data set [2], 1380 nM; in [8], 390 nM; in data set [3], 4460 nM. Further, the inhibition in [4] worked out at 68.2%.

Turning to `CN(C)CCCCCN(C)C1=Nc2ccccc2C(CC(=O)NCc2ccccc2)N1c1ccc(-c2ccccn2)cc1` (stereo not given), the figures for the IC50 in data set [1] and in [3] were over 5000 nM and 2410 nM, respectively. The inhibition in data set [4] was 30.9%.
